Hits are enriched below; roughly 4.2% of the tested compounds scored in any of these assays.
GalR3 antag: antagonists of human GalR3. actives 0.44% (n = 360,000). HEK293 GalR3-CNG cAMP membrane potential fluorescence; galR3 body fused to GalR1 C-terminus. O60755. AID 651719. inhibition, % at 3 µM;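 active means inhibition above the screen-wide average plus 3 SD, cut at about 13% in these data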;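 further: forskolin and galanin both at EC90 stimulate the cells; cAMP rise reported by CNG channel membrane potential dye signal; 0% = forskolin plus galanin with DMSO and 100% = forskolin alone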
Target sequence (O60755 1-299 limits assumed): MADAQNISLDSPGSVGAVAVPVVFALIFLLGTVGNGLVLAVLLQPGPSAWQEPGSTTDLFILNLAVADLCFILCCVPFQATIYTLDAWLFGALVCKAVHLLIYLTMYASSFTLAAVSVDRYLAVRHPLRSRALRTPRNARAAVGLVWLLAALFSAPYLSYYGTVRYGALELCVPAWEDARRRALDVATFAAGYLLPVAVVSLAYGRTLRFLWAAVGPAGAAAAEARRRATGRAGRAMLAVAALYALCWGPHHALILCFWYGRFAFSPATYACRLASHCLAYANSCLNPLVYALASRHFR
TAAR1 antag: antagonists of human TAAR1 | Q96RJ0 | CHO RD-HGA16 TAAR1, Fluo-8 calcium fluorescence, antagonist | inhibition, % at 3 µM | actives 1.5% (n = 360,000);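 active means inhibition above a per-plate cutoff, the mean inhibition of test compounds on that plate plus 3 SD, cut at about 49% in these data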;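 further: 0% = DMSO plus EC80 beta-PEA response and 100% = DMSO alone without agonist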
Target sequence (Q96RJ0 whole entry, looked up): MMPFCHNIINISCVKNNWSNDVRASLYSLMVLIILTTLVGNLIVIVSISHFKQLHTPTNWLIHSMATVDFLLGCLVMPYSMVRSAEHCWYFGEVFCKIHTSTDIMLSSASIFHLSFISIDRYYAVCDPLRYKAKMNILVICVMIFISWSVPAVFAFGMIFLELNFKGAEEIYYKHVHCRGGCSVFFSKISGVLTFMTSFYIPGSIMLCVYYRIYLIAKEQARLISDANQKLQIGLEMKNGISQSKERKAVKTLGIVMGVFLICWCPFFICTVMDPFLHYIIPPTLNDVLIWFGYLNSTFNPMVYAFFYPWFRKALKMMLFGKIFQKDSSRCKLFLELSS
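Material: CHO RD-HGA16 cells bearing hTAAR1; compound dosing: one-point dosing, 3 µM nominal final; schedule: dye loading 75 min at 37 °C, then 30 min room temperature; measured by: calcium fluorescence with Fluo-8; control set: vehicle and agonist controls; replication: n of 1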
TAAR1 ag: agonists of human TAAR1. AID 624467. actives 0.99% (n = 360,000). activation, % at 3 µM. CHO RD-HGA16 TAAR1, Fluo-8 calcium fluorescence; vehicle wells 0%, saturating PEA agonist 100%. Q96RJ0;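 active means activation above the mean activation of all test compounds in the run plus 3 SD, cut at about 38% in these data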
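Test system: RD-HGA16 (CHO) cells co-expressing Gα16 and hTAAR1 / Benchmarks: DMSO vehicle as 0%, PEA at EC100 as 100% / Repeats: no replicates (n 1) / Measure: % activation from peak over basal fluorescence ratio, DMSO-to-PEA scaled / Timing: 17-24 h plating, Fluo-8 75 min 37 °C, 30 min RT / Technique: kinetic Fluo-8 calcium fluorescence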
OX1R antag-1: human HCRTR1 antagonism; O43613; CHO/OX1R cells, Fluo-8 calcium fluorescence, orexin A; inhibition, % at 5 µM; actives 0.43% (n = 330,000); AID 434989;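 active means inhibition above its plate's threshold, mean inhibition of all tested compounds on the plate plus 3 SD, cut at about 37% in these data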;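 further: 0% = orexin A challenge wells and 100% = SB-334867-A antagonist wells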
CHO parental Ca: signal in parental CHO cells, OX1R antagonist counter-screen; parental CHO-K1, ATP-induced calcium, Fluo-8 fluorescence; inhibition, % at 5.6 µM; actives 0.63% (n = 330,000);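 active means inhibition above that plate's mean sample inhibition plus 3 SD, cut at about 26% in these data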;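 further: 0% = ATP-challenged DMSO wells and 100% = DMSO wells without ATP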
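Assay system: parental CHO cells; Read-out basis: percent inhibition of ATP-evoked calcium rise, normalized to controls; Benchmarks: ATP and no-ATP DMSO wells; Compound dosing: single nominal dose of 5.6 µM per compound; Signal: Fluo-8 calcium dye fluorescence; Also added: ATP as calcium-mobilizing challenge; Repeats: singlicate.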
OX1R antag-2: antagonists of human orexin 1 receptor (OX1R). O43613. OX1R-expressing cells, FRET antagonist read-out. inhibition, % at 6.6 µM. actives 1.8% (n = 330,000). AID 485270; in the data active means inhibition mostly above about 38%, no sharp cut-off; inactive means mostly below about 40%;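 further: 0% = agonist challenge alone and 100% = reference antagonist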
* = called active by the depositor; . = not tested or not shown.

SMILES	GalR3 antag	TAAR1 antag	TAAR1 ag	OX1R antag-1	CHO parental Ca	OX1R antag-2
C=CCn1c(SCCC)nc(O)cc1=O	-3	-17	61*	-13	-14	0
COc1cc(-c2c(C#N)c(N)nc(SCc3ccncc3)c2C#N)cc(OC)c1OC	.	.	.	-8	-10	13
COc1ccc(Nc2nc(NC(C)(C)C)nc(N3CCCC3)n2)c(OC)c1	-7	-1	5	-28	-29	31
CC1CCCCC1NC(=S)Nc1ccc(SC(F)F)cc1 (configuration not stated)	-4	41	7	40*	32	63
CCCCCCCCCCCCCCCC[N+](C)(C)Cc1ccc(F)cc1	-3	39	23	.	.	.
C=CCN(CC=C)C(=O)c1cccc(OC2CCN(S(=O)(=O)N(C)C)CC2)c1	-3	-2	1	-29	-19	21
C[C@@H]1ON(C)[C@H]2C[C@H]3c4[nH]c5cccc(-c6ccccc6F)c5c4CCN3C(=O)[C@@H]12	-5	24	7	.	.	.
CN(C)CCCNc1cc(O)c2ncccc2c1	-6	9	6	-1	-11	45*
CNc1ccccc1C(C)(C)c1cc(-c2cccc(Br)c2)no1	-9	14	9	33	45*	20
Cc1ccc(-n2nc3c(=O)n(C(C)C(=O)NCCC4=CCCCC4)nc(C)c3c2C)cc1 (configuration not stated)	3	-3	38*	-4	16	11
O=C(Nc1cccc(S(=O)(=O)N2CCOCC2)c1)c1ccc2c(=O)n3c(nc2c1)CCCCC3	2	51*	16	-25	-25	14
Cc1ccc(S(=O)(=O)NC(=O)Nc2ccc(N(C)C)cc2)cc1	2	-19	0	-16	-6	51*
CCN(CC)C(=O)[C@H]1C[C@H](CC(=O)NCc2cccc(C(F)(F)F)c2)C(=O)N2CCc3c([nH]c4cc(-c5ccco5)ccc34)[C@]12C	.	.	.	3	-19	-3
COc1cc2c(cc1OC)CN(C(=O)c1ccc(OC)c([N+](=O)[O-])c1)CC2	-4	-9	11	-13	-22	22
O=C(CN1C(=O)NC2(CCc3ccccc3C2)C1=O)NCc1ccco1 (configuration not stated)	-4	7	6	-11	-2	5
COc1ccc(CN2CCN(S(=O)(=O)c3ccc(F)cc3)CC2)cc1OC	-11	1	5	-10	-17	2
Brc1ccc(CN2CCN(c3ccccn3)CC2)s1	-1	-6	7	-15	-16	5
CCOc1ccc(NS(=O)(=O)c2ccc(C(=O)N3CCCCCC3)cc2)cc1	-4	29	47*	2	-1	27
O=C1c2ccccc2/C(=C\c2ccc(O[C@@H]3CCCCO3)cc2)N1c1ccccc1	-5	34	4	.	.	.
CC(=O)Nc1cccc(-c2cc(NC=O)c3ncc(-c4ccc(C(C)=O)cc4)n3c2)c1	8	43	12	.	.	.
c1ccc(CN(Cc2cccs2)C(c2cccs2)c2nnnn2C2CCCC2)cc1 (configuration not stated)	-7	-1	2	-26	34*	9
O=C(CN1C(=O)c2ccc([N+](=O)[O-])cc2C1=O)Nc1ccccc1N1CCCC1	-2	0	2	1	-1	52*
C=CCN1C(=O)/C(=C2/Sc3ccccc3N2CC)SC1=S	0	-6	3	-13	-7	9
O=C(CSc1cn(CCNC(=O)c2ccccc2)c2ccccc12)NCc1ccco1	.	7	2	-11	-14	41*
COc1cc(C2NC(=O)NC(C)=C2C(=O)OCc2ccccc2)ccc1O (configuration not stated)	-2	-1	4	5	-5	18
SMILES	GalR3 antag	TAAR1 antag	TAAR1 ag	OX1R antag-1	CHO parental Ca	OX1R antag-2
Cc1ccc(/C(N)=N/OC(=O)COc2cccc3ccccc23)cc1	-8	-16	4	.	.	.
Cc1ccc(S(=O)(=O)n2cnc3cc([N+](=O)[O-])ccc32)c(C)c1	0	6	1	-6	-5	32
CC(C)(C)CC(C)(C)c1ccc(OCCOCC[N+](C)(C)Cc2ccccc2)cc1	-2	3	40*	11	13	9
Cc1cccc(OCc2nnc(SCC(=O)N(C(C)C)C(C)C)n2Cc2ccco2)c1C	-5	-12	15	8	-36	36*
Cc1ccc2c(CN3CCN(CCO)CC3)cc(=O)oc2c1	-2	-12	10	-16	-7	6
CC(C)(C)OC(=O)C[C@@H]1C/C=C\C[C@@H](CC(=O)N(CCO)Cc2ccccc2)C(=O)NC[C@H](c2ccccc2)OC1=O	-4	63*	23	13	-16	19
Nc1nc(-c2ccc([N+](=O)[O-])cc2)cc(=O)[nH]1	-2	-6	0	.	.	.
O=Nc1c(O)n(Cc2ccc(Cl)cc2Cl)c2ccccc12	0	-25	10	24	87*	16
CCOc1ccc(NC(=O)c2ccc(Cn3nc(C)cc3C)o2)cc1	-4	26	2	-32	-7	26
COc1ccc(-n2nc(C(=O)NCC(=O)N3CCN(c4ccccn4)CC3)c3ccccc3c2=O)cc1	-1	24	16	-26	-15	15
CCOC(=O)CCC(NC(=O)CCCCCCCCC(=O)NC(CCC(=O)OCC)C(=O)OCC)C(=O)OCC (configuration not stated)	-1	4	11	-15	-9	13
COc1ccc(/C=C(\NC(=O)c2ccco2)C(=O)NCCc2nc3ccccc3[nH]2)cc1	2	-41	0	32	-23	46*
COc1ccc(S(=O)(=O)Nc2ccc(O)c3ccccc23)cc1	-6	14	7	-15	-9	43*
Cc1ccc(NCC(=O)N/N=C\c2cccc(O)c2)cc1	-3	-14	1	3	0	7
CC1=C(C(=O)N(C(C)C)C(C)C)CC(CC(=O)NCCc2ccccn2)C(=O)N1Cc1ccc(F)cc1 (configuration not stated)	3	-36	38*	.	.	.
COc1ccccc1CCn1cnc(-c2ccc(OC)c(OC)c2)c1C(C)C	0	26	42*	.	.	.

High-throughput results from PubChem BioAssay.
